The assay concerns Murine hepatitis virus. As to the kind of experiment: Dose required to inhibit the growth of mouse hepatitis virus (MHV) in infected mouse astrocytoma (DBT) cells using plaque assay. Format: functional. The method, boiled down:
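DBT monolayers infected with MHV at MOI 1 to 5, adsorbed 1 h at room temperature, then given MEM with 5% FCS plus compound (final 0.97 to 3030 μM, 0.15% DMSO) at 37 °C. Media harvested 18 h postinfection and titred by plaque assay on DBT cells (0.75% agarose overlay, 48 h, neutral red). Run in duplicate. % inhibition = (1 − T/C) × 100; TCID50 by probit analysis.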
As for `Cc1ccc(S(=O)(=O)O)cc1.N/C(=N\O)N/N=C/c1cc(O)c(O)c(O)c1`, the EC50 came to 150 µM.
Compound `Cc1ccc(S(=O)(=O)O)cc1.N/C(=N\O)N/N=C/c1ccccc1O` displayed an EC50 of 76 µM.
In the case of `Cc1ccc(S(=O)(=O)O)cc1.N/C(=N\O)N/N=C/c1cc(Br)cc(Br)c1O`, the concentration for a half-maximal effect (EC50) came out at 9.5 µM.
In the case of `Cc1ccc(S(=O)(=O)O)cc1.N/C(=N\O)N/N=C/c1cc([N+](=O)[O-])cc([N+](=O)[O-])c1O`, the 50% effective concentration (EC50) is 273 µM.
Regarding `Cc1ccc(S(=O)(=O)O)cc1.N/C(=N\O)N/N=C/c1c(O)cc(O)cc1O`, the EC50 came to 18.1 µM.
Turning to `Cc1ccc(S(=O)(=O)O)cc1.N/C(=N\O)N/N=C/c1ccc(O)c(O)c1O`, the concentration giving a half-maximal response (EC50) is 183 µM.
For `Cc1ccc(S(=O)(=O)O)cc1.N/C(=N\O)N/N=C/c1ccc2ccccc2n1` the value was 39.3 µM; for `Cc1ccc(S(=O)(=O)O)cc1.N/C(=N\O)N/N=C/c1ncccc1O`, 89.9 µM.
`C=CCc1cccc(/C=N/N/C(N)=N/O)c1O.Cc1ccc(S(=O)(=O)O)cc1`: the EC50 is 3.42 µM.
Consider `Cc1ccc(S(=O)(=O)O)cc1.Cc1ncc(COP(=O)(O)O)c(/C=N/N=C(/N)NO)c1O`, for which the EC50 was 40.8 µM.
For `Cc1ccc(S(=O)(=O)O)cc1.N/C(=N\O)N/N=C/c1cc(Cl)cc(Cl)c1O` the value was 9.54 µM; for `Cc1ccc(S(=O)(=O)O)cc1.N/C(=N\O)N/N=C/c1cc2c(cc1Cl)OCO2`, 9.14 µM; for `Cc1ccc(S(=O)(=O)O)cc1.N/C(=N\O)N/N=C/c1ccc2c(c1)OCCO2`, 46.1 µM.
`Cc1ccc(S(=O)(=O)O)cc1.N/C(=N\O)N/N=C/c1nccc2ccccc12` registered a 50% effective concentration (EC50) of 47.7 µM.
`Cc1ccc(S(=O)(=O)O)cc1.N/C(=N\O)N/N=C/c1c2ccccc2c(Cl)c2ccccc12` showed a concentration giving a half-maximal response (EC50) of 7.12 µM.

The values are drawn from ChEMBL document CHEMBL1125152, “Design, synthesis, testing, and quantitative structure-activity relationship analysis of substituted salicylaldehyde Schiff bases of 1-amino-3-hydroxyguanidine tosylate as new antiviral agents against coronavirus” (1990).
